# Most compounds without a hit are left out; they make up all but 3.8% or so of the library.
# TMEM16A inh – TMEM16A chloride channel inhibitors, primary screen, cell-based, HTS. Anoctamin-1 (Mus musculus), Q8BHY3. HEK293 TMEM16A/YFP iodide influx fluorescence, ionomycin. normalized B-score (activity score, 25-100; higher = stronger inhibition) at 10 µM. hit rate 1.2% among 310,000;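 active = ratio plate-corrected score three or more library SD toward inhibition, starting fluorescence score within five deviations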;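 note: score derived from kinetic fluorescence span divided by baseline fluorescence per well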
# Target sequence (Q8BHY3 whole entry, looked up): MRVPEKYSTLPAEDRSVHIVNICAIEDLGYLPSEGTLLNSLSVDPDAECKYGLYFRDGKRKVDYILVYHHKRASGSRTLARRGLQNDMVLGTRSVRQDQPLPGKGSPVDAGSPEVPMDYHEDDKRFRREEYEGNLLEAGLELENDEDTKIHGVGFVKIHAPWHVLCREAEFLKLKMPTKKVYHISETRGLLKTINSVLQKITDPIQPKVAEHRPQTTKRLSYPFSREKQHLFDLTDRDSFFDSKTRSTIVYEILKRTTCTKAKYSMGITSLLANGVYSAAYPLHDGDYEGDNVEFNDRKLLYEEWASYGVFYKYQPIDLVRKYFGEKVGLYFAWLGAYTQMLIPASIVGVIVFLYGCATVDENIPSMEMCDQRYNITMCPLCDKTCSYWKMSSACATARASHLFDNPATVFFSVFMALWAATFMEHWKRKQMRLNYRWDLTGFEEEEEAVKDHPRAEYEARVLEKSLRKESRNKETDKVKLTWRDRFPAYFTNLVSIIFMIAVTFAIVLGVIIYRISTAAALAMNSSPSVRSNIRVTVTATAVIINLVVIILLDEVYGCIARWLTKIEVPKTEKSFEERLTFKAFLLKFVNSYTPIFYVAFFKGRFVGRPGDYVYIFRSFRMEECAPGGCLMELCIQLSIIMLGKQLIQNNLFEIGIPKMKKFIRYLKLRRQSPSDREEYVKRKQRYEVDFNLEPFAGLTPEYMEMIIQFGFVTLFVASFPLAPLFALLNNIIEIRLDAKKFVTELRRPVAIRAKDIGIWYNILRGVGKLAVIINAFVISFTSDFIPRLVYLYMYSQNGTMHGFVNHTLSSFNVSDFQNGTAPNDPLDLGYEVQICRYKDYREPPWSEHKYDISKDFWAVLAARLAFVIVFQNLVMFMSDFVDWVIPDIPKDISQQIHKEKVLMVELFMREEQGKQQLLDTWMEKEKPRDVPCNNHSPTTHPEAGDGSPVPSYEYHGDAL
# MC4R barr agon – MC4R agonists recruiting beta-arrestin, primary screen, cell-based, luminescence, agonist arm of biased-ligand search; Melanocortin receptor 4 (Homo sapiens), P32245; U2OS MC4R beta-arrestin complementation; percent of melanotan II response, DMSO zero; activation, % at 8.9 µM; hit rate 0.98% among 360,000; AID 540308, 2011;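 active = activation above a per-plate cutoff, the mean activation of sample wells on that plate plus 3 SD, cut at about 8% in these data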
# CSC inhib – cancer stem cell viability inhibitors, primary screen, luminescence; cancer stem cell-like cells viability; inhibition, % at 7.5 µM; hit rate 1.1% among 300,000; AID 2717, 2010; in the data active = inhibition above about 75%; tested in HMLE shEcad cells
# Beta apoptosis – inhibitors of cytokine-induced beta cell apoptosis, primary screen, luminescence; INS-1E cytokine-induced death, ATP luminescence, 48 h; percent of positive-control rescue, neutral wells zero; protection from apoptosis, % (concentration not given with the values); hit rate 0.8% among 300,000;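 active = Every replicate reaches about 75%, or at least half do and their mean reaches it too, limit read from the data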;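 note: 0% = cytokine-treated negative control wells and 100% = positive control rescue; higher means more ATP so stronger rescue from cytokine killing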
# ANO1 activ – TMEM16A chloride channel activators or potentiators, primary screen, cell-based, HTS; B-score at 10 µM; HEK293 TMEM16A/YFP-H148Q/I152L, iodide quench fluorescence; active compounds read low; hit rate 0.3% among 340,000; Anoctamin-1 (Mus musculus), Q8BHY3;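 active = fluorescence-ratio B-score plate-corrected deviation score at least 3 library SD below zero, with starting fluorescence score within 5 deviations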;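 note: channel opened by trigger with iodide after compound preincubation; score built on the fluorescence ratio of max minus min over baseline; more negative score means more quench and so TMEM16A activation or potentiation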
# MC4R antag cAMP – MC4R antagonists of cAMP signaling, primary screen, cell-based, TR-FRET, antagonist arm of biased-ligand search. Melanocortin receptor 4 (Homo sapiens), P32245. MC4R-expressing cells, MTII-stimulated cAMP, LANCE TR-FRET. inhibition, % at 6.5 µM. hit rate 0.48% among 360,000. AID 540295, 2011;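 active = inhibition above its plate's cutoff, the mean of tested wells on that plate plus 3 SD, cut at about 29% in these data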;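 note: 0% = Melanotan II alone and 100% = Melanotan II plus saturating MCL0020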
#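 System – human MC4R-expressing U2OS cells · Also added – Melanotan II · Dosing – one concentration, 6.5 µM nominal · Timing – 30-min compound, 1-h challenge, 1-h detection, room temperature · Measured by – Eu-cAMP/anti-cAMP TR-FRET, emission 671 nm · Replicates – singlicate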
# MC4R barr ag – MC4R beta-arrestin agonists, retest, confirmation, cell-based, luminescence, U2OS; shares compounds with MC4R barr agon; U2OS MC4R beta-arrestin recruitment; scaled DMSO 0%, Melanotan II 100%; activation, % at 8.9 µM; hit rate 31% among 2,400; AID 602192, 2012;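 active = mean activation across replicates above the hit cutoff set in the earlier primary screen, cut at about 8% in these data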
# MOR DOR agonist – agonists of MOR-DOR heterodimerization, counter-screen for MC4R biased agonist project, cell-based, luminescence | U2OS PathHunter beta-arrestin, beta-gal luminescence; percent of deltorphin B response, DMSO zero | hit rate 5.8% among 2,400 | AID 602194, 2012 | shares compounds with MC4R barr agon | activation, % at 9.2 µM;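 active = mean activation across replicates exceeds the hit threshold derived in the earlier primary screen, cut at about 18% in these data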;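 note: 100% = deltorphin B at 0.9 µM final and 0% = DMSO alone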
# * = called active by the depositor; i = inactive; . = no result given.
SMILES,TMEM16A inh,MC4R barr agon,CSC inhib,Beta apoptosis,ANO1 activ,MC4R antag cAMP,MC4R barr ag,MOR DOR agonist
CC(C)(C)S(=O)(=O)N1Cc2cc(CO)cc(CCO)c2[C@@H]1CCO,.,0,.,.,.,-7,.,.
O=C1NC(=O)C2(CCCc3c([N+](=O)[O-])cccc32)N1 (centres undefined),.,0,.,.,.,5,.,.
COc1ccc(Cc2nnc(NC(=O)Nc3ccccc3F)s2)cc1OC,i,14*,22,-1,i,-2,4,6
N#C/C(=C\c1cn(CCOc2ccccc2)c2ccccc12)C(=O)NCc1cccs1,i,23*,16,3,i,8,6,7
COc1ccc(OCCn2cc(/C=C(\C#N)C(=O)NCc3ccco3)c3ccccc32)cc1,i,50*,2,4,i,-6,52*,30*
O=C1c2ccccc2C(=O)c2c(Nc3ccc(CCO)cc3)ccc(O)c21,i,19*,88*,22,i,12,6,6
COc1ccc(Nc2nc(-c3cc4cccc(OC)c4oc3=O)cs2)cc1,i,20*,-19,0,i,-3,5,5
CN(Cc1cnc2nc(N)nc(N)c2n1)c1ccc(C(=O)NC(CCC(=O)O)C(=O)O)cc1 (centres undefined),.,-2,.,.,i,1,.,.
CCN(CC)c1ccc(/C=N/NC(=O)Cc2nnc(NC(=O)Nc3ccccc3)s2)cc1,i,11*,.,-14,i,1,0,2
Cn1c(SCC(=O)Nc2ccc3c(c2)oc2ccccc23)nnc1-c1ccccc1,i,10*,-6,5,i,17,5,4
CCOC(=O)c1sc(N)c(C(=O)OCC)c1C,i,-1,-10,-1,i,-18,.,.
N#C/C(=C\c1ccc([N+](=O)[O-])o1)C(=O)Nc1ccc(F)cc1,i,12*,13,-1,i,13,14*,14
CC1CCC(C(C)C)C(OC(=O)C[n+]2cc(-c3ccc(Cl)cc3)n3c2CCC3)C1 (centres undefined),i,17*,13,5,i,14,4,4
CN1CCN(C(CNC(=O)C(=O)Nc2ccc3c(c2)OCCO3)c2ccc(F)cc2)CC1 (centres undefined),i,-1,-7,-1,i,-1,.,.
CC(=O)C(c1ccccc1)C(c1ccccc1)C(C)[N+](=O)[O-] (centres undefined),i,21*,3,-4,i,15,-2,4
COc1cccc(OCc2cc(C(=O)N3CCNC(=O)C3Cc3ccccc3)no2)c1 (centres undefined),i,-4,-5,-2,i,2,.,.
O=[N+]([O-])c1ccc(N=Nc2c(O)[nH]c3ccc(F)cc23)cc1,i,18*,45,35,i,10,10*,1
O=C(Nc1cccc2ccccc12)c1ccc2sc([C@@H]3O[C@H](CO)[C@H](O)[C@H](O)[C@H]3O)nc2c1,.,1,.,.,.,1,.,.
COc1cccc(C(NC(C)=O)c2nc(-c3ccc(OC)nc3)cs2)c1 (centres undefined),.,-1,.,.,.,1,.,.
COc1ccc(C(NC(=O)C2CCN(CCOc3ccc(Cl)cc3Cl)CC2)c2ccccc2C)cn1 (centres undefined),.,53*,.,.,.,3,35*,13
CN1CCN(C2CCN(c3ccc(Nc4nnc(Cl)c(Nc5ccccc5S(C)(=O)=O)n4)c(OC(CF)CF)c3)CC2)CC1,.,-1,-10,1,i,-2,.,.
COc1ccc(CC(=O)OCC(=O)N2N=C(c3ccccc3)CC2c2ccc(OC)cc2)cc1 (centres undefined),i,-2,-13,-3,i,7,.,.
O=C(CSc1ccccc1F)NC(=O)c1ccc(Cl)cc1,.,10*,-4,-6,i,4,5,2
CC(=O)c1ccc(N=C2NC(=O)C(CO)(CO)S2)cc1,i,0,-7,-2,i,-1,.,.
O=C(CSc1nc(-c2ccc(F)cc2)cc(C(F)(F)F)n1)Nc1ccc2c(c1)OCO2,i,17*,13,7,i,2,0,4
SMILES,TMEM16A inh,MC4R barr agon,CSC inhib,Beta apoptosis,ANO1 activ,MC4R antag cAMP,MC4R barr ag,MOR DOR agonist
COc1ccc(S(=O)(=O)N2CCC(C(=O)NN3CCCCC3)CC2)cc1,.,1,.,.,.,-1,.,.
CCOc1ccccc1N(C(=O)Nc1cccc(Cl)c1)C1=NC(C)CS1 (centres undefined),i,-2,0,-7,i,-6,.,.
Fc1ccccc1/C=N/Nc1nc2ccccc2o1,i,13*,-2,2,i,-1,-1,5
Cc1ccc(Cn2ccc(NC(=O)c3cc(-c4ccccc4)on3)n2)cc1,i,11*,3,-3,i,6,-4,3
Cc1ccc(OCCC(=O)Nc2ccccc2C(=O)NC2CC2)cc1,i,4,-16,-5,i,9,.,.
CCCCCOC(=O)Nc1ccc(S(=O)(=O)Nc2cccc([N+](=O)[O-])c2)cc1,i,14*,33,-2,i,-3,9.7*,7
Cn1c(=S)[nH]c2scc(-c3cccs3)c2c1=O,.,-1,.,.,i,26,.,.
O=C(Nc1ccccc1F)c1nc[nH]c1C(=O)NCc1ccccc1,.,2,.,.,.,-1,.,.
CCOc1ccc(S(=O)(=O)N2CCC(C(=O)N3CCN(c4ccccc4)CC3)CC2)cc1,i,4,-1,1,i,-4,.,.
CC(C)=CCC[C@](C)(O[C@@H]1O[C@H](CO[C@@H]2O[C@H](CO)[C@@H](O)[C@H](O)[C@H]2O)[C@@H](O)[C@H](O)[C@H]1O)C1CC[C@]2(C)C1C(=O)CC1[C@@]3(C)CC[C@H](O[C@H]4O[C@@H](CO)[C@H](O)[C@@H](O)[C@@H]4O)C(C)(C)C3CC[C@]12C (some centres undefined),.,0,-13,3,i,9,.,.
C=C[C@@H]1c2cc(C)ccc2N(S(=O)(=O)c2ccc(C)cc2)[C@H](c2ccccc2C(F)(F)F)C1(C#N)C#N,.,0,34,19,i,1,.,.
CCNC(=O)NC(=O)C(C)OC(=O)c1oc2ccccc2c1CSC1CCCCC1 (centres undefined),i,0,18,4,i,2,.,.
CCC(=O)N1CCCC(C)(C(=O)NS(=O)(=O)c2cccs2)C1 (centres undefined),.,-2,.,.,.,15,.,.
